High-throughput results as filed in PubChem.
Most compounds without a hit are left out; they make up all but 3.1% or so of the library.
HIV Env fusion: blocks HIV Env-driven cell-cell fusion. HeLa-JRFL Env/CEM21 cell fusion, luciferase. inhibition, % at 12.3 µM. 1.1% of 360,000 active. AID 651610;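 active = mean replicate inhibition score of at least 50 and every replicate individually at or above 50; inconclusive = only one of the two criteria met; inactive = mean below 50 and not all replicates reaching 50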
PGC1a acetyl inh: modulators of PGC1a acetylation | U2OS PGC1a acetylation, AlphaScreen anti-acetyl-lysine; with virally co-expressed GCN5 acetyltransferase | inhibition, % at 15.6 µM | 0.17% of 350,000 active;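 active = every replicate shows inhibition of at least 40%; inconclusive = mean inhibition at least 40% but some replicate below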
FN deposition inh: fibronectin deposition inhibition; AH1F fibroblasts, Alexa488-fibronectin deposition fluorescence, overnight; inhibition, % at 12.6 µM; 0.086% of 350,000 active; AID 743247;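 active = mean inhibition across replicates of 30% or more, regardless of how many single replicates reach that level; inconclusive = mean under 30% yet at least half of replicates reach 30%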
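Assay system: AH1F fibroblasts assembling fluorescent fibronectin matrix; Amount: 10000 AH1F cells per well; Buffer or medium: DMEM, 2% serum; Probe or stimulus: Alexa488-fibronectin, 24 nM final in well; Doses: single compound dose, delivered by pin transfer; Incubation: 1 h adhesion, overnight exposure; Measured by: fluorescence 485/525 nm; Read-out: fibronectin deposition inhibition.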
EWS-Fli inh: inhibitors of EWS/Fli oncoprotein transcriptional activity; A673 NR0B1-luciferase reporter, viability-normalised; inhibition, % at 12.6 µM; 0.67% of 350,000 active;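 active = mean inhibition of at least 50% after viability correction, with every replicate also passing that limit; inconclusive = mean reaches 50% but only one of two replicates passes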;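 also: firefly luciferase signal divided by Alamar Blue viability fluorescence both relative to DMSO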
PAX8 inh HTS: lowers PAX8-driven luciferase in RMG-I cells; RMG-I TPO-luciferase reporter, SteadyGlo, 24 h; inhibition, % at 12.6 µM; 1.2% of 360,000 active;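 active = mean replicate inhibition at least 60% with every replicate also reaching 60%; inconclusive = only one of the two criteria is met; inactive = mean below 60% and not all replicates reaching 60%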;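 also: luciferase light reporting Pax8 driven TPO promoter activity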
FGF22 binding: binders of recombinant human FGF22 by thermal shift. 1.5% of 340,000 active. Q9HCT0. activity (Tm shift, normalised), % at 9.99 µM. SYPRO orange fluorescence; percent of sucrose octasulfate shift, DMSO zero;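 active = mean Tm shift, scaled 0 neutral to 100 positive control, at about 1.3% or above, every replicate too, limit read from the data; inconclusive = no clear call, values can overlap the other calls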
Target sequence (Q9HCT0 whole entry, looked up): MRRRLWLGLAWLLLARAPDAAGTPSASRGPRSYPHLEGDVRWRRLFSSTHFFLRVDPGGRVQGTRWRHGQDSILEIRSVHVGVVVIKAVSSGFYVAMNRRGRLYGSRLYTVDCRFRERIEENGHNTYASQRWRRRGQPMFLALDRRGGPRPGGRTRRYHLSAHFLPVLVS
Large screens that a line does not name were inactive; ! = repeats disagree; [ ] = dose if it differs, or a comment.

O=C(Nc1ccccc1N1CCOCC1)C1(c2ccc(Cl)cc2)CCC1	PGC1a acetyl inh 40.7
O=C(Cn1ncc(Cl)c(Cl)c1=O)NC1CCCCC1	EWS-Fli inh 50.8 (no result: HIV Env fusion, PGC1a acetyl inh, FN deposition inh)
CC(C)NC(=O)Nc1ccc2c(c1)C(=O)N([C@H](C)CO)C[C@@H](C)[C@@H](CN(C)S(=O)(=O)c1ccc(Cl)cc1)O2	none (no result: HIV Env fusion, FN deposition inh)
C[C@H](CO)N1C[C@H](C)[C@H](CN(C)Cc2ccc(C(F)(F)F)cc2)OCCCC[C@H](C)Oc2ccc(NC(=O)CCC(F)(F)F)cc2C1=O	PAX8 inh HTS 77 (no result: FN deposition inh)
c1ccc(COc2ccc(OCCCN3CCCC3)cc2)cc1	PAX8 inh HTS 67 (no result: HIV Env fusion, PGC1a acetyl inh)
Cc1ccc(-c2ccc(C3[C@@H]4CN(S(=O)(=O)c5cccc(C)c5)C[C@H]3N4)cc2)cc1 (some centres undefined)	none (no result: HIV Env fusion, FN deposition inh, FGF22 binding)
CC(C)NC(=O)Nc1cccc2c1O[C@@H](CN(C)C(=O)NC1CCCCC1)[C@@H](C)CN([C@@H](C)CO)C2=O	none (no result: FN deposition inh)
C[C@H]1CN([C@@H](C)CO)C(=O)CCCn2cc(nn2)CO[C@@H]1CN(C)Cc1ccc(C(=O)Nc2ccccc2N)cc1	none (no result: HIV Env fusion)
O=C(NCc1ccccc1Cl)[C@H]1CCCN1C(=O)[C@H]1CCCN1	none (no result: PGC1a acetyl inh)
O=C(NNC(=O)C12CC3CC(CC(C3)C1)C2)c1ccccc1O	none
C[C@H](CO)N1C[C@H](C)[C@@H](CN(C)C(=O)Nc2ccc(C(F)(F)F)cc2)OCCCC[C@H](C)Oc2ccc(NS(=O)(=O)c3cn(C)cn3)cc2C1=O	none
Cc1ccc(S(=O)(=O)N(C)C[C@H]2OCCCC[C@@H](C)Oc3ccc(NS(C)(=O)=O)cc3C(=O)N([C@@H](C)CO)C[C@@H]2C)cc1	none
CN(C)c1ccc(-c2ccnc3c2CC(C)(C(=O)NCC2CC2)O3)cc1 (centres undefined)	FN deposition inh 35 (no result: PGC1a acetyl inh)
NC(=O)c1ccsc1NC(=O)CSc1nnc(Nc2ccccc2)s1	FGF22 binding 1.5 (no result: PGC1a acetyl inh)
COc1cc(-c2noc(C)c2C#CCO)cc(OC)c1OC	none
O=C(N/N=C/c1ccc[nH]1)c1ccccc1OCc1ccccc1Cl	FGF22 binding 43
CCOC(=O)c1sc(/N=C/N(C)C)nc1C	PAX8 inh HTS 117.0 (no result: HIV Env fusion)
O=C(Nc1ccccc1Cl)c1ccccc1CC(O)(c1ccccc1)c1ccccc1	HIV Env fusion 92.7 (no result: PGC1a acetyl inh)
O=C(CNC(=O)OCc1ccccc1)NC1CCCCCCC1	none (no result: EWS-Fli inh, FGF22 binding)
C[C@@H]1CN([C@@H](C)CO)C(=O)Cc2cc(NC(=O)CCC(F)(F)F)ccc2O[C@H]1CN(C)S(=O)(=O)c1ccc(Cl)cc1	none
COc1ccc(/C=C/c2c(-c3ccc(OC)cc3)oc3ccc(-c4ccc(OC)cc4)cc23)cc1	none
COc1ccc(-n2c(CNC(=O)COc3ccc(Cl)cc3Cl)n[nH]c2=S)cc1	FGF22 binding 43 (no result: PGC1a acetyl inh)
COc1ccc(C#Cc2ccc3c(c2)O[C@H](CN(C)C(=O)CN2CCOCC2)[C@@H](C)CN([C@@H](C)CO)S3(=O)=O)cc1	none (no result: FN deposition inh)
CCCCCCCCCCCCCCCC[n+]1cccc2ccccc21	HIV Env fusion 74, EWS-Fli inh 89, PAX8 inh HTS 109 (no result: PGC1a acetyl inh, FN deposition inh)
CCc1nnc(NC(=O)CCS(=O)(=O)c2ccc(C)cc2)s1	PAX8 inh HTS 64.2 (no result: HIV Env fusion)
COc1ccc(Cl)cc1C(=O)NNC(=O)c1cccc(S(=O)(=O)N(C)C)c1	FN deposition inh 31 (no result: PGC1a acetyl inh, EWS-Fli inh, FGF22 binding)
CC1(C)Cc2ccccc2-c2nnc(SCc3ccccc3)n21	none (no result: HIV Env fusion, FN deposition inh, PAX8 inh HTS)
Cc1noc(C)c1NC(=O)N(C)C[C@H]1Oc2ccc(NS(C)(=O)=O)cc2C(=O)N([C@@H](C)CO)C[C@@H]1C	none (no result: HIV Env fusion, FN deposition inh, PAX8 inh HTS)
CC(Oc1ccc(Cl)cc1Cl)C(=O)Nc1ccc2oc(-c3ccncc3)nc2c1 (centres undefined)	HIV Env fusion 64 (no result: EWS-Fli inh, FGF22 binding)
N#Cc1ccccc1NC(=O)CSC1=Nc2ccccc2C2CC=NN12 (centres undefined)	FGF22 binding 43.7 (no result: PGC1a acetyl inh)
Cc1ccc(S(=O)(=O)N(C)C[C@H]2Oc3ccc(NC(=O)Nc4ccc(F)cc4)cc3CC(=O)N([C@H](C)CO)C[C@@H]2C)cc1	none (no result: FN deposition inh)
COc1ccc(-c2ccc3c(c2)O[C@@H](CN(C)C(C)=O)[C@H](C)CN([C@@H](C)CO)S3(=O)=O)cc1	none (no result: PAX8 inh HTS)
COc1ccc(Cl)cc1NC(=O)CN(C)CC(=O)Nc1ccccc1N1CCOCC1	EWS-Fli inh 62.1 (no result: PGC1a acetyl inh)
CCCC(=O)Nc1ccc2c(c1)C(=O)N(C)C[C@@H](OC)[C@H](C)CN(Cc1nccs1)[C@@H](C)CO2	none
O=C(c1ccccc1)c1cnc[nH]1	none
Cc1ccnc(N2C(=O)c3cccc4c([N+](=O)[O-])ccc(c34)C2=O)c1	EWS-Fli inh 65.5 (no result: HIV Env fusion, FN deposition inh, PAX8 inh HTS)
COC(=O)C1C2OC(C(Br)C2Br)C1C(=O)OC (centres undefined)	FGF22 binding 44 (no result: PGC1a acetyl inh)
C[C@H](CO)N1C[C@H](C)[C@@H](CN(C)C)Oc2cc(-c3ccc(F)cc3)ccc2S1(=O)=O	none (no result: PAX8 inh HTS)
CCSc1cc(N2CCOCC2)nc(-c2ccc(Cl)cc2)n1	PAX8 inh HTS 135 (no result: HIV Env fusion, PGC1a acetyl inh)
COC(=O)[C@]12C[C@H](CC(=O)NCc3ccc(OC)c(OC)c3)C(=O)N(CCc3ccc(OC)c(OC)c3)C1=C[C@H](C(C)(C)C)O[C@@H]2C	HIV Env fusion 58.3 (no result: PGC1a acetyl inh)
COc1ccc(CN(C(=O)c2snc(C(N)=O)c2N)C(C(=O)NC2CCCC2)c2ccc(OC)cc2)cc1 (centres undefined)	none
CC(Oc1cccc(Cl)c1)C(=O)NNC(=O)c1cccnc1 (centres undefined)	FN deposition inh 31
COCCCNC(=S)N1CCN(Cc2ccc3c(c2)OCO3)CC1	FGF22 binding 44 (no result: PGC1a acetyl inh)
CCN(C(=O)c1ccccc1F)c1nc(-c2ccc(OC)cc2)cs1	none (no result: PGC1a acetyl inh)
CC(C)NC(=O)Nc1ccc2c(c1)CC(=O)N([C@H](C)CO)C[C@@H](C)[C@@H](CN(C)S(=O)(=O)c1ccccc1)O2	none (no result: FN deposition inh, EWS-Fli inh, FGF22 binding)
COc1ccccc1C=NNC(=O)C(=O)NN=Cc1ccccc1OC	FGF22 binding 43
C/C=C/c1ccc([C@H]2[C@H](CO)N(C(=O)COC)[C@H]2CNC(=O)CC)cc1	none (no result: HIV Env fusion)
CCOC(=O)C1(Cc2ccccc2)CCCN(Cc2ccccn2)C1 (centres undefined)	FN deposition inh 30.7
